Measured values of several laboratories.
Each line is one published result; the experiments were not run side by side.
Target: Muscle, skeletal receptor tyrosine-protein kinase (MUSK, Homo sapiens, UniProt O15146)
Sequence (O15146 24-869, as in one of the studies): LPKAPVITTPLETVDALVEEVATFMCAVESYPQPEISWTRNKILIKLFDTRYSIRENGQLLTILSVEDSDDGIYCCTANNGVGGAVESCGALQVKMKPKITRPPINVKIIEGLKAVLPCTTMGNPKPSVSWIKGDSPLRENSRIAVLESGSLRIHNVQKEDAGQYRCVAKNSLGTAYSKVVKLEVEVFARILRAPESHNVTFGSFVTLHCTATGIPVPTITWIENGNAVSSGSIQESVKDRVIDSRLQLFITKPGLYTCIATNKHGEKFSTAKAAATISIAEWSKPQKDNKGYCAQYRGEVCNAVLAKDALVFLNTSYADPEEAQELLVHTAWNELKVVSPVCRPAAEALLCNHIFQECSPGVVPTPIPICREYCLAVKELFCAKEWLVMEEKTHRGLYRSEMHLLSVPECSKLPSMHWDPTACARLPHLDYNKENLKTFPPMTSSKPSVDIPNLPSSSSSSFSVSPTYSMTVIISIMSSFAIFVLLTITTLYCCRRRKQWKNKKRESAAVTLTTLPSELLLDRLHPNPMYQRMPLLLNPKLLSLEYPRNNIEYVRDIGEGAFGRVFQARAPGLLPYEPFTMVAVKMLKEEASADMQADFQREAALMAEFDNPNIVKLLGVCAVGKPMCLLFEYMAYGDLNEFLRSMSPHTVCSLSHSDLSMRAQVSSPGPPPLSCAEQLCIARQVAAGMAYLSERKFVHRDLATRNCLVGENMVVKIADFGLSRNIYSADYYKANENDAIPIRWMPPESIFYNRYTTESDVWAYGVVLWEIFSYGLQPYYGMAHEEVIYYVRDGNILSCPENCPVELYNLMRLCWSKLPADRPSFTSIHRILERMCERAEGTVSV

| SMILES | effect on | method | concentration | remaining binding [%] |
| --- | --- | --- | --- | --- |
| O=C(NCCCN1CCOCC1)c1ccc(Nc2nccc(-c3cc4ccccc4s3)n2)cc1 | binding | competition with immobilised ligand | 1 µM | 77 |
| CCCCN(CCCC)C(=O)CN1C[C@@H](c2cc(OC)c3c(c2)OCO3)[C@H](C(=O)O)[C@H]1CC(C)(C)CCC | cell-free assay | competition with immobilised ligand | 1 µM | 78.7 |
| Nc1ncc2c(n1)-c1c([nH]c3ccc(C#CC4CC4)cc13)CCCC2 | binding | competition with immobilised ligand | 1 µM | 100 |
| COc1ncc2cc3ccccc3nc2c1C#N | cell-free assay | competition with immobilised ligand | 5 µM | 100 |
| O=C(NCc1ncc(C(F)(F)F)cc1Cl)c1ccc2c(c1)C1(CCS(=O)(=O)CC1)[C@@H](C1CC1)N2S(=O)(=O)c1ccc(F)cc1 | cell-free assay | competition with immobilised ligand | 1 µM | 79 |
| C[C@@H](c1ccc(-n2cnc3c(N)ncnc32)cc1)N1CCc2nn(C)c(Cc3ccccc3)c2C1=O | binding | competition with immobilised ligand | 0.1 µM | 68 |
| CN([C@@H]1CCc2c(CC(=O)O)c3cc(S(C)(=O)=O)ccc3n2C1)S(=O)(=O)c1ccc(F)cc1 | cell-free assay | competition with immobilised ligand | 1 µM | 100 |
| CN(c1nccc(-c2cnn3ncccc23)n1)C1CC1 | binding |  | 1 µM | 100 |
| CC(=O)c1c(NS(C)(=O)=O)c2cc(-c3ccc(Cl)cc3)c(-c3ccc(Cl)cc3Cl)nc2n(C)c1=O | cell-free assay | competition with immobilised ligand | 1 µM | 99 |
| CN(C)c1nccc(-c2cnn3ncccc23)n1 | binding |  | 1 µM | 92 |
| COc1ccc2c(c1)O[C@@H](c1ccc(OC)c(OC)c1)C[C@H]2NC(=O)C1(c2ccc3c(c2)OC(F)(F)O3)CC1 | cell-free assay | competition with immobilised ligand | 1 µM | 94 |
| CNC(=O)[C@@H]1CC[C@@H](n2c(-c3ccc4cnccc4c3)nc3ccc(C(=O)NCc4cccc(C(N)=O)c4)cc32)C1 | binding | competition with immobilised ligand | 1 µM | 90 |
| CC1CCCN1c1nccc(-c2cnn3ncccc23)n1 (stereo not shown) | binding |  | 1 µM | 100 |
| O=C(NCCCN1CCOCC1)c1ccc(Nc2ncc(Cl)c(-c3ccc(Cl)s3)n2)cc1 | binding | competition with immobilised ligand | 1 µM | 54 |
| COc1ccnn2ncc(-c3ccnc(N(C)C)n3)c12 | binding |  | 1 µM | 93 |
| CCN1CCN(Cc2ccc(C(=O)Nc3ccc(C)c(Oc4ccc5c(c4)CC(=O)N5)c3)cc2C(F)(F)F)CC1 | binding | competition with immobilised ligand | 1 µM | 100 |
| C[C@H]1CCN(c2nccc(-c3cnn4ncccc34)n2)C1 | binding |  | 1 µM | 80 |
| O=C(Nc1c[nH]nc1C(=O)NC1CCNCC1)c1cc(F)cc(F)c1 | binding | competition with immobilised ligand | 1 µM | 88 |
| Cc1cnn2ncc(-c3ccnc(N(C)C)n3)c2c1 | binding |  | 1 µM | 79 |
| O=C(c1ccc(Nc2ncc(Cl)c(-c3cc4ccccc4s3)n2)cc1)N1CCC(N2CCCC2)CC1 | binding | competition with immobilised ligand | 1 µM | 24 |
| N[C@@H]1CCN(c2nccc(-c3cnn4ncccc34)n2)C1 | binding |  | 1 µM | 100 |
| CCS(=O)(=O)c1cc2cc(C[C@](O)(CC(C)(C)c3ccc(F)cc3C(N)=O)C(F)(F)F)[nH]c2cn1 | cell-free assay | competition with immobilised ligand | 1 µM | 94 |
